From ChEMBL document CHEMBL2417369, “Synthesis and evaluation of heteroaryl substituted diazaspirocycles as scaffolds to probe the ATP-binding site of protein kinases” (Bioorg Med Chem, 2013) come the findings set out here.

Experiment [1] concerns the target Tyrosine-protein kinase Lyn (Homo sapiens, UniProt P07948). Put plainly: Inhibition of LYN (unknown origin) at 30 uM by microfluidic mobility shift assay relative to control. The method, boiled down:
(§1)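 Single-point screen in a 24-enzyme kinase panel using a microfluidic assay. Each compound was tested at […] with ATP at roughly the Km for each enzyme. The pan-AGC inhibitor H-89 served as an internal control on every plate.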

Experiment [2] deals with Proto-oncogene tyrosine-protein kinase Src (Homo sapiens, UniProt P12931). Nature of the experiment: Inhibition of SRC (unknown origin) at 30 uM by microfluidic mobility shift assay relative to control. In a few lines: as §1
Chain of Proto-oncogene tyrosine-protein kinase Src (P12931 2-536 limits assumed): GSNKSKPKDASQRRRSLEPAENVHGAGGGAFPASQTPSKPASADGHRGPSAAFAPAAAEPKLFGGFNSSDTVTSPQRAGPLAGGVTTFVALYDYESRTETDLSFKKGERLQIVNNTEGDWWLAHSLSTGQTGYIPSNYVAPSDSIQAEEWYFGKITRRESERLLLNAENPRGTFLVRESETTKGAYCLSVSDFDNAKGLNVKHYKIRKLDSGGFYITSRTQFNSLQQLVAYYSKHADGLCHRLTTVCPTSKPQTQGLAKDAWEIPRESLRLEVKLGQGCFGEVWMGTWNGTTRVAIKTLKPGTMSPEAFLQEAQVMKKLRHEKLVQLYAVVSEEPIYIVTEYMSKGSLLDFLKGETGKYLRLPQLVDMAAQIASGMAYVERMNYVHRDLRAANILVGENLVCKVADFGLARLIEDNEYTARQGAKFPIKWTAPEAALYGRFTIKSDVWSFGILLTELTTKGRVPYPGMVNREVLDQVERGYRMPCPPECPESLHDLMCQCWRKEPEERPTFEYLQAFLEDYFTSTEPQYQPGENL
Experiment [3] has as its target Tyrosine-protein kinase Fyn (Homo sapiens, UniProt P06241). Put plainly: Inhibition of FYN (unknown origin) at 30 uM by microfluidic mobility shift assay relative to control. The method, boiled down:
as §1

For another experiment, the species on record is Homo sapiens. Put plainly: Inhibition of PKA (unknown origin) at 30 uM by microfluidic mobility shift assay relative to control. In a few lines:
as §1

Experiment [4] addresses Tyrosine-protein kinase Lck (Homo sapiens, UniProt P06239). Nature of the experiment: Inhibition of LCK (unknown origin) at 30 uM by microfluidic mobility shift assay relative to control. The method, boiled down: as §1
Experiment [5] deals with Insulin receptor (Homo sapiens) (UniProt P06213). Put plainly: Inhibition of INSR (unknown origin) at 30 uM by microfluidic mobility shift assay relative to control. The method, boiled down: as §1
Chain of Insulin receptor (Homo sapiens) (P06213 28-758 limits assumed): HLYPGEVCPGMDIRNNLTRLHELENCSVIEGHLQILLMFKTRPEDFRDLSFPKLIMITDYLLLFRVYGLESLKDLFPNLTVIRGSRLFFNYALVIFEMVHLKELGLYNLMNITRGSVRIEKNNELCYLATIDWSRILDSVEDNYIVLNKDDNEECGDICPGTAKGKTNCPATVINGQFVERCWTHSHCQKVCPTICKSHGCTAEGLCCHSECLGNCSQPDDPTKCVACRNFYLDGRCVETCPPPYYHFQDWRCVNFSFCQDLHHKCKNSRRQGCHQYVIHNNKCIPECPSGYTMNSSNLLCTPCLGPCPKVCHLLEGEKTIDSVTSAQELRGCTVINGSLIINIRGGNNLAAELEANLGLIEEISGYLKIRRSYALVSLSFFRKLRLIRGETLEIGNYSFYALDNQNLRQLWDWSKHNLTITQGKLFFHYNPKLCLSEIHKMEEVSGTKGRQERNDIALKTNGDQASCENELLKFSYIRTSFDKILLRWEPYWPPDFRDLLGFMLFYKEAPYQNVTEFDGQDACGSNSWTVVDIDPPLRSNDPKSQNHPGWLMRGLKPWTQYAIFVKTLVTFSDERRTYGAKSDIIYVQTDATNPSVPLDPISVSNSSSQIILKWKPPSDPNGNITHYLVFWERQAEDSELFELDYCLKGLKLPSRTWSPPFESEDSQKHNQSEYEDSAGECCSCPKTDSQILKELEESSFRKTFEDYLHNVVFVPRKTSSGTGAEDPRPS
Chain of Insulin receptor (Homo sapiens) (P06213 763-1382 limits assumed): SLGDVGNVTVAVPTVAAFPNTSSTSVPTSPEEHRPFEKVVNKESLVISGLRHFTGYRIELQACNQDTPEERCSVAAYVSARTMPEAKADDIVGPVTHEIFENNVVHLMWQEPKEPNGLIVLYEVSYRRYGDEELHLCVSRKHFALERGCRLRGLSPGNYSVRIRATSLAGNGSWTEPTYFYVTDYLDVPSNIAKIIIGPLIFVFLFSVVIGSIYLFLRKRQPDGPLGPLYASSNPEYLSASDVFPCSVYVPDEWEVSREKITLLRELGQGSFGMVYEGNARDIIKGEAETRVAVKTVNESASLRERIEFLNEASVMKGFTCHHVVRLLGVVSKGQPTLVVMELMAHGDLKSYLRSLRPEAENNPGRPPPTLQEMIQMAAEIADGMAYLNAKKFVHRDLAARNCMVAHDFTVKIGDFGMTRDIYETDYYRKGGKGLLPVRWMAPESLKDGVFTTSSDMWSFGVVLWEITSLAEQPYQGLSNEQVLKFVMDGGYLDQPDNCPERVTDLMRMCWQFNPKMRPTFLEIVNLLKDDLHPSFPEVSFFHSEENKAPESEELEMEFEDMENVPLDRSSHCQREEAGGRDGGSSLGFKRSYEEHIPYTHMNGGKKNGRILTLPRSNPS
The target of experiment [6] is Protein kinase C (PKC) (Homo sapiens) (UniProt O94806+P41743+P17252+P05129+Q05655+P05771+Q05513+Q02156+P24723+Q15139+Q04759). Nature of the experiment: Inhibition of PKC (unknown origin) at 30 uM by microfluidic mobility shift assay relative to control. The method, boiled down:
as §1

Broadly, the inhibition is the share of the control response that was lost under treatment.

Chain of Tyrosine-protein kinase Lck (P06239 2-509 limits assumed): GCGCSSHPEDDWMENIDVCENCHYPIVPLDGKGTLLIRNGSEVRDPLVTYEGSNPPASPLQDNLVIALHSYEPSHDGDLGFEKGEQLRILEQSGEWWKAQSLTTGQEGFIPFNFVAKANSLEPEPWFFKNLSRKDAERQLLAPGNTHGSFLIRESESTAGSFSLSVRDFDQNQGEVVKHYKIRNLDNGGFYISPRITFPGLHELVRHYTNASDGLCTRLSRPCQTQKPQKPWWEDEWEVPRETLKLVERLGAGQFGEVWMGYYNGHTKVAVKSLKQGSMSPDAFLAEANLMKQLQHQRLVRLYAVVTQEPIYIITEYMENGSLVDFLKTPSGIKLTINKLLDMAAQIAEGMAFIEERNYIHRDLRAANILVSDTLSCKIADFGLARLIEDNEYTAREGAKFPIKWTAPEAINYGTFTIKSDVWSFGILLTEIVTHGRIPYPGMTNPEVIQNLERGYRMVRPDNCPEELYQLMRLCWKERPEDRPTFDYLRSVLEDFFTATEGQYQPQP
Chain of Tyrosine-protein kinase Fyn (P06241 2-537 limits assumed): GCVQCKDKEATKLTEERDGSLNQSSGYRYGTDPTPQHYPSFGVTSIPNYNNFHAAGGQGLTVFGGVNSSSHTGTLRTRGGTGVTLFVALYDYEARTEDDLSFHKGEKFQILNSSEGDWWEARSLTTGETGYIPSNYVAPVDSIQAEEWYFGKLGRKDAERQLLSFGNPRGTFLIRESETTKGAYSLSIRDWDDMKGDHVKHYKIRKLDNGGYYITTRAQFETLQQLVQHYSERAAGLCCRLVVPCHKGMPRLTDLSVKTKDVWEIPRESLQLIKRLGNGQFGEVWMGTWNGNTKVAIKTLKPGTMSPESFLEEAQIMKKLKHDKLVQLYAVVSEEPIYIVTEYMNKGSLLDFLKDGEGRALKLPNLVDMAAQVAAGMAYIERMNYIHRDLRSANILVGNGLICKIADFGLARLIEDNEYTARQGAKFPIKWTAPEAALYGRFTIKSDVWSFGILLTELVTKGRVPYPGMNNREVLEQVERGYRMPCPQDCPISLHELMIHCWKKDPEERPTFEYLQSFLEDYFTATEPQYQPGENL
Chain of Tyrosine-protein kinase Lyn (P07948 2-512 limits assumed): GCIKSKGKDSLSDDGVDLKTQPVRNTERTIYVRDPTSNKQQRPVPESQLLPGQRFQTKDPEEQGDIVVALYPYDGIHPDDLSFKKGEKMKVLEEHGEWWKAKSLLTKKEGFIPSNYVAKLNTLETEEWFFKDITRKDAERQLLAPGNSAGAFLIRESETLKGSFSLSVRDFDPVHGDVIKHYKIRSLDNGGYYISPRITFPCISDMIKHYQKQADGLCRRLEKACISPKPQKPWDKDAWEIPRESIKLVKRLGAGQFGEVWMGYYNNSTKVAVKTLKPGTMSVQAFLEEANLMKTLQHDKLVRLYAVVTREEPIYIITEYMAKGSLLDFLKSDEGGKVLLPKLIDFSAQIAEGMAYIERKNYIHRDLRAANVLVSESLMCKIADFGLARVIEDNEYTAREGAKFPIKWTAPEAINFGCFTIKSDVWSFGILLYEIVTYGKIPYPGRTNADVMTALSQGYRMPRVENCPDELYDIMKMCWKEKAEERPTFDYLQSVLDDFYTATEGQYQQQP

In the case of `O=S(=O)(NCCNC/C=C/c1ccc(Br)cc1)c1cccc2cnccc12`, the inhibition in experiment [1] turned out to be 50%; in experiment [2], 4%; in experiment [3], 14%; in the experiment listed under Homo sapiens, 100%; in experiment [4], 22%; in experiment [5], 29%. The inhibition in experiment [6] stood at 64%.
